Results taken from ChEMBL document CHEMBL1671767, “Fusidic acid resistance determinants in Staphylococcus aureus clinical isolates” (2010).
≈ marks a conversion by molar mass, not a printed value.

Legend:
Assay type in all cases: functional
Staphylococcus aureus [1] = test: Antibacterial activity against fusidic acid-resistant Staphylococcus aureus harboring L461K mutation in domain 3 of EF-G encoded by fusA gene after 16 to 20 hrs by CLSI agar dilution method
Method in brief: (§1)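 Clinical isolates collected at a Taiwanese teaching hospital, 2002–2007. Inoculum was made by direct colony suspension to 0.5 McFarland. 10^4 CFU/spot was applied by Steers replicator onto Mueller-Hinton agar containing fusidic acid at 0.03 to 128 μg/ml. Plates were incubated at 33 to 35°C for 16–20 h. S. aureus ATCC 29213 served as control. Resistance breakpoint was 2 μg/ml.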

Staphylococcus aureus [2] = test: Antibacterial activity against Staphylococcus aureus harboring G451V mutation in domain 3 of EF-G encoded by fusA gene after 16 to 20 hrs by CLSI agar dilution method; method in brief: as §1
Staphylococcus aureus [3] = test: Antibacterial activity against fusidic acid-resistant Staphylococcus aureus harboring H457Q and L461K mutations in domain 3 of EF-G encoded by fusA gene after 16 to 20 hrs by CLSI agar dilution method; method in brief: as §1
Staphylococcus aureus [4] = test: Antibacterial activity against fusidic acid-resistant Staphylococcus aureus harboring H457Q mutation in domain 3 of EF-G encoded by fusA gene after 16 to 20 hrs by CLSI agar dilution method; method in brief: as §1
Staphylococcus aureus [5] = test: Antibacterial activity against fusidic acid-resistant, methicillin-susceptible Staphylococcus aureus after 16 to 20 hrs by CLSI agar dilution method
Method in brief: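 Clinical isolates from a Taiwan teaching hospital, 2002–2007. CLSI agar dilution: colonies suspended directly to 0.5 McFarland, and 10^4 CFU/spot applied by Steers replicator to Mueller-Hinton agar containing fusidic acid at 0.03 to 128 μg/ml. Plates incubated 16 to 20 h at 33 to 35°C. S. aureus ATCC 29213 used as control; resistance breakpoint 2 μg/ml.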

Staphylococcus aureus [6] = test: Antibacterial activity against fusidic acid-resistant Staphylococcus aureus harboring A70V in domain 1 and H457Y mutation in domain 3 of EF-G encoded by fusA gene after 16 to 20 hrs by CLSI agar dilution method; method in brief: as §1
Staphylococcus aureus [7] = test: Antibacterial activity against fusidic acid-resistant Staphylococcus aureus harboring H457Q and L461F mutations in domain 3 of EF-G encoded by fusA gene after 16 to 20 hrs by CLSI agar dilution method; method in brief: as §1
Staphylococcus aureus [8] = test: Antibacterial activity against Staphylococcus aureus harboring M453I mutation in domain 3 of EF-G encoded by fusA gene after 16 to 20 hrs by CLSI agar dilution method; method in brief: as §1
Staphylococcus aureus [9] = test: Antibacterial activity against fusidic acid-resistant Staphylococcus aureus harboring A376V in domain 2 and L456F mutation in domain 3 of EF-G encoded by fusA gene after 16 to 20 hrs by CLSI agar dilution method; method in brief: as §1
Staphylococcus aureus [10] = test: Antibacterial activity against fusidic acid-resistant Staphylococcus aureus harboring A71V in domain 1 and P404L mutation in domain 3 of EF-G encoded by fusA gene after 16 to 20 hrs by CLSI agar dilution method; method in brief: as §1
Staphylococcus aureus [11] = test: Antibacterial activity against fusidic acid-resistant Staphylococcus aureus harboring E444K mutation in domain 3 of EF-G encoded by fusA gene after 16 to 20 hrs by CLSI agar dilution method; method in brief: as §1
Staphylococcus aureus [12] = test: Antibacterial activity against fusidic acid-resistant Staphylococcus aureus harboring M16I in domain 1 and H457Y mutation in domain 3 of EF-G encoded by fusA gene after 16 to 20 hrs by CLSI agar dilution method; method in brief: as §1
Staphylococcus aureus [13] = test: Antibacterial activity against fusidic acid-resistant methicillin-resistant Staphylococcus aureus harboring P404L mutation in domain 3 of EF-G encoded by fusA gene after 16 to 20 hrs by CLSI agar dilution method; method in brief: as §1
Staphylococcus aureus [14] = test: Antibacterial activity against fusidic acid-resistant Staphylococcus aureus harboring H457Y mutation in domain 3 of EF-G encoded by fusA gene after 16 to 20 hrs by CLSI agar dilution method; method in brief: as §1
Staphylococcus aureus [15] = test: Antibacterial activity against Staphylococcus aureus harboring L461S mutation in domain 3 of EF-G encoded by fusA gene after 16 to 20 hrs by CLSI agar dilution method; method in brief: as §1
Staphylococcus aureus [16] = test: Antibacterial activity against fusidic acid-resistant Staphylococcus aureus harboring A67T in domain 1 and H457Y mutation in domain 3 of EF-G encoded by fusA gene after 16 to 20 hrs by CLSI agar dilution method; method in brief: as §1
Staphylococcus aureus [17] = test: Antibacterial activity against methicillin-susceptible Staphylococcus aureus harboring P478S mutation in domain 3 of EF-G encoded by fusA gene after 16 to 20 hrs by CLSI agar dilution method; method in brief: as §1
Staphylococcus aureus [18] = test: Antibacterial activity against methicillin-susceptible Staphylococcus aureus harboring M651I mutation in domain 5 of EF-G encoded by fusA gene after 16 to 20 hrs by CLSI agar dilution method
Method in brief: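 Agar dilution per CLSI on Mueller-Hinton agar, fusidic acid 0.03 to 128 μg/ml. Inoculum from direct colony suspension adjusted to 0.5 McFarland, 104 CFU/spot applied by Steers replicator. Plates incubated 33 to 35°C for 16 to 20 h. S. aureus ATCC 29213 as control strain; resistance breakpoint 2 μg/ml.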

Staphylococcus aureus [19] = test: Antibacterial activity against fusidic acid-resistant, methicillin-resistant Staphylococcus aureus after 16 to 20 hrs by CLSI agar dilution method; method in brief: as §1
Staphylococcus aureus [20] = test: Antibacterial activity against Staphylococcus aureus harboring […] and C473S mutations in domain 3 of EF-G encoded by fusA gene after 16 to 20 hrs by CLSI agar dilution method; method in brief: as §1
Staphylococcus aureus [21] = test: Antibacterial activity against fusidic acid-resistant Staphylococcus aureus harboring R76C in domain 1 and H457Y mutation in domain 3 of EF-G encoded by fusA gene after 16 to 20 hrs by CLSI agar dilution method; method in brief: as §1
Staphylococcus aureus [22] = test: Antibacterial activity against fusidic acid-resistant Staphylococcus aureus harboring E444V and L461F mutations in domain 3 of EF-G encoded by fusA gene after 16 to 20 hrs by CLSI agar dilution method; method in brief: as §1
Staphylococcus aureus [23] = test: Antibacterial activity against fusidic acid-resistant methicillin-susceptible Staphylococcus aureus harboring P404L mutation in domain 3 of EF-G encoded by fusA gene after 16 to 20 hrs by CLSI agar dilution method; method in brief: as §1
Staphylococcus aureus [24] = test: Antibacterial activity against Staphylococcus aureus harboring P406L mutation in domain 3 of EF-G encoded by fusA gene after 16 to 20 hrs by CLSI agar dilution method; method in brief: as §1

`CC(=O)O[C@H]1C[C@@]2(C)[C@@H](C[C@@H](O)[C@H]3[C@@]4(C)CC[C@@H](O)[C@@H](C)[C@@H]4CC[C@@]32C)/C1=C(\CCC=C(C)C)C(=O)O` [FUSIDIC ACID] was tested. Which MIC (Staphylococcus aureus [1]) did it give?
Its MIC is over 128 µg/mL.

What about the MIC (Staphylococcus aureus [2]) of the same compound?
The MIC was 8 µg/mL (≈ 15.5 µM).

What about the MIC (Staphylococcus aureus [3]) of the same compound?
Its MIC is over 128 µg/mL.

What about the MIC (Staphylococcus aureus [4]) of the same compound?
The MIC was 8 µg/mL (≈ 15.5 µM).

And the MIC50 (Staphylococcus aureus [5])?
The MIC50 was 8 µg/mL (≈ 15.5 µM).

And the MIC90 (Staphylococcus aureus [5])?
Its MIC90 is 16 µg/mL (≈ 31 µM).

What about the MIC (Staphylococcus aureus [6]) of the same compound?
Its MIC is over 128 µg/mL.

And the MIC (Staphylococcus aureus [7])?
The MIC was 128 µg/mL (≈ 248 µM).

What about the MIC (Staphylococcus aureus [8]) of the same compound?
Its MIC is 8 µg/mL (≈ 15.5 µM).

And the MIC (Staphylococcus aureus [9])?
The MIC was 32 µg/mL (≈ 61.9 µM).

What about the MIC (Staphylococcus aureus [10]) of the same compound?
Its MIC is 8 µg/mL (≈ 15.5 µM).

What about the MIC (Staphylococcus aureus [11]) of the same compound?
The MIC was 16 µg/mL (≈ 31 µM).

What about the MIC (Staphylococcus aureus [12]) of the same compound?
Its MIC is 16 µg/mL (≈ 31 µM).

What about the MIC (Staphylococcus aureus [13]) of the same compound?
The MIC was 8 µg/mL (≈ 15.5 µM).

What about the MIC (Staphylococcus aureus [14]) of the same compound?
The MIC was 128 µg/mL (≈ 248 µM).

What about the MIC (Staphylococcus aureus [15]) of the same compound?
Its MIC is 4 µg/mL (≈ 7.74 µM).

And the MIC (Staphylococcus aureus [16])?
Its MIC is 128 µg/mL (≈ 248 µM).

What about the MIC (Staphylococcus aureus [17]) of the same compound?
Its MIC is 8 µg/mL (≈ 15.5 µM).

And the MIC (Staphylococcus aureus [18])?
Its MIC is 2 µg/mL (≈ 3.87 µM).

And the MIC50 (Staphylococcus aureus [19])?
Its MIC50 is 32 µg/mL (≈ 61.9 µM).

And the MIC90 (Staphylococcus aureus [19])?
The MIC90 was over 128 µg/mL.

What about the MIC (Staphylococcus aureus [20]) of the same compound?
Its MIC is over 128 µg/mL.

And the MIC (Staphylococcus aureus [21])?
Its MIC is over 128 µg/mL.

And the MIC (Staphylococcus aureus [22])?
Its MIC is 32 µg/mL (≈ 61.9 µM).

And the MIC (Staphylococcus aureus [23])?
Its MIC is 16 µg/mL (≈ 31 µM).

What about the MIC (Staphylococcus aureus [24]) of the same compound?
The MIC was 16 µg/mL (≈ 31 µM).
